Measured values: ChEMBL document CHEMBL1157638, “Fluorescent epigenetic small molecule induces expression of the tumor suppressor ras-association domain family 1A and inhibits human prostate xenograft” (J Med Chem, 2010)
The source made the active and inactive calls. No cut-off for these calls is given here.

Columns and labels:
NCI-H522 [1] = assay: Growth inhibition of human NCI-H522 cells; type: functional
NCI-H460 = assay: Growth inhibition of human NCI-H460 cells assessed as cell growth at 1 nM relative to untreated control; type: functional; conditions: read-out: Activity
UO-31 [2] = assay: Growth inhibition of human UO31 cells assessed as cell growth at 1 uM relative to untreated control; type: functional; conditions: read-out: Activity
NCI-H522 [3] = assay: Growth inhibition of human NCI-H522 cells assessed as cell growth at 1 nM relative to untreated control; type: functional; conditions: read-out: Activity
SK-MEL-28 = assay: Growth inhibition of human SK-MEL-28 cells; type: functional
OVCAR-4 = assay: Growth inhibition of human OVCAR4 cells assessed as cell growth at 100 nM relative to untreated control; type: functional; conditions: read-out: Activity
UO-31 [4] = assay: Growth inhibition of human UO31 cells; type: functional
NCI-H322M [5] = assay: Growth inhibition of human NCI-H322M cells assessed as cell growth at 10 nM relative to untreated control; type: functional; conditions: read-out: Activity
OVCAR-5 = assay: Growth inhibition of human OVCAR5 cells assessed as cell growth at 10 nM relative to untreated control; type: functional; conditions: read-out: Activity
U-251 [6] = assay: Growth inhibition of human U251 cells assessed as cell growth at 10 uM relative to untreated control; type: functional; conditions: read-out: Activity
ACHN = assay: Growth inhibition of human ACHN cells assessed as cell growth at 10 uM relative to untreated control; type: functional; conditions: read-out: Activity
SR = assay: Growth inhibition of human SR cells assessed as cell growth at 1 uM relative to untreated control; type: functional; conditions: read-out: Activity
MCF7 = assay: Growth inhibition of human MCF7 cells; type: functional
BT-549 [7] = assay: Growth inhibition of human BT549 cells assessed as cell growth at 10 nM relative to untreated control; type: functional; conditions: read-out: Activity
SF-295 [8] = assay: Growth inhibition of human SF295 cells assessed as cell growth at 10 nM relative to untreated control; type: functional; conditions: read-out: Activity
HT-29 = assay: Growth inhibition of human HT-29 cells; type: functional
[9] = Growth inhibition of human Hs 578T cells assessed as cell growth at 1 uM relative to untreated control; type: functional; conditions: read-out: Activity
SNB-75 [10] = assay: Growth inhibition of human SNB75 cells; type: functional
A549 [11] = assay: Growth inhibition of human A549 cells assessed as cell growth at 10 uM relative to untreated control; type: functional; conditions: read-out: Activity
PC-3 = assay: Growth inhibition of human PC3 cells assessed as cell growth at 1 nM relative to untreated control; type: functional; conditions: read-out: Activity
BT-549 [12] = assay: Growth inhibition of human BT549 cells; type: functional
CAKI-1 = assay: Growth inhibition of human Caki1 cells assessed as cell growth at 1 uM relative to untreated control; type: functional; conditions: read-out: Activity
Procedure, shortened: (§1)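 Run externally at the National Cancer Institute as a 59-cell-line panel screen, with concentrations up to 100 μM. Growth was scored relative to control, where negative growth or total cell kill was possible. Data are in the Supporting Information.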

786-0 = assay: Growth inhibition of human 786-0 cells assessed as cell growth at 100 nM relative to untreated control; type: functional; conditions: read-out: Activity
OVCAR-3 = assay: Growth inhibition of human OVCAR-3 cells assessed as cell growth at 1 uM relative to untreated control; type: functional; conditions: read-out: Activity
U-251 [13] = assay: Growth inhibition of human U251 cells; type: functional
SK-MEL-5 = assay: Growth inhibition of human SK-MEL-5 cells assessed as cell growth at 1 nM relative to untreated control; type: functional; conditions: read-out: Activity
IGROV-1 = assay: Growth inhibition of human IGROV1 cells assessed as cell growth at 100 nM relative to untreated control; type: functional; conditions: read-out: Activity
DU-145 = assay: Growth inhibition of human DU145 cells assessed as cell growth at 10 nM relative to untreated control; type: functional; conditions: read-out: Activity; procedure, shortened: as §1
M14 = assay: Growth inhibition of human M14 cells; type: functional
SNB-75 [14] = assay: Growth inhibition of human SNB75 cells assessed as cell growth at 10 uM relative to untreated control; type: functional; conditions: read-out: Activity
SN12C = assay: Growth inhibition of human SN12C cells assessed as cell growth at 10 uM relative to untreated control; type: functional; conditions: read-out: Activity
HCC 2998 = assay: Growth inhibition of human HCC2998 cells assessed as cell growth at 100 nM relative to untreated control; type: functional; conditions: read-out: Activity; procedure, shortened: as §1
NCI-H226 = assay: Growth inhibition of human NCI-H226 cells assessed as cell growth at 1 uM relative to untreated control; type: functional; conditions: read-out: Activity
SW-620 = assay: Growth inhibition of human SW620 cells; type: functional
[15] = target: DNA (cytosine-5)-methyltransferase 3A (Homo sapiens) (UniProt Q9Y6K1); assay: Binding affinity to DNMT3a in human PC3 cells cytoplasm at 5 uM after 6 hrs by antibody staining; type: cell-based; conditions: PC-3
DNA (cytosine-5)-methyltransferase 3A (Homo sapiens), sequence (Q9Y6K1 whole entry, looked up): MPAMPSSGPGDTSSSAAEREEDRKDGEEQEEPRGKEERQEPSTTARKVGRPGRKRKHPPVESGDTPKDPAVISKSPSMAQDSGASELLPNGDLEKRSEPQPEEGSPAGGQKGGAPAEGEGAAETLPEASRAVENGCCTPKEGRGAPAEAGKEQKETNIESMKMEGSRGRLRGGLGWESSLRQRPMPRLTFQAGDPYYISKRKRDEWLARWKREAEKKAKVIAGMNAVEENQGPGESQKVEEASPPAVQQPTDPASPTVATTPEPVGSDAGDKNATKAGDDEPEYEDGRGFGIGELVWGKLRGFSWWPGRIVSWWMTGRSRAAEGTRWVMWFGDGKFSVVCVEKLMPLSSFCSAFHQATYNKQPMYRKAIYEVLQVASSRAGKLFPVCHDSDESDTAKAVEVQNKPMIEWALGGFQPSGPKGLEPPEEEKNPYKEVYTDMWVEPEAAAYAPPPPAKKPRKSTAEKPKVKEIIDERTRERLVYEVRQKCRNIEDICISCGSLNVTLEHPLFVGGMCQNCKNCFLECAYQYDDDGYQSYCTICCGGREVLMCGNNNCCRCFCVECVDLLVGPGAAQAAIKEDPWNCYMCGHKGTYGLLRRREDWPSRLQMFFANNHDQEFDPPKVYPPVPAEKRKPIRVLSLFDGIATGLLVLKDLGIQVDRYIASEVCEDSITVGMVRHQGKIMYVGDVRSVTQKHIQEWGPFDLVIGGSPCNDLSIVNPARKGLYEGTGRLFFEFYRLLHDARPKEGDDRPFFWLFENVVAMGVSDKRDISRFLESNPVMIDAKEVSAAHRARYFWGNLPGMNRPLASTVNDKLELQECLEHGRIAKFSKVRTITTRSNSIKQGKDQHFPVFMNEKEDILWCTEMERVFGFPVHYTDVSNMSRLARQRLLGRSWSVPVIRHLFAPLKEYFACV
Procedure, shortened: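 PC-3 cells were plated overnight on fibronectin/[…]-coated slides and treated with 5 μM compound or DMSO for 1-6 h. Cells were PBS-washed, fixed in 4% formaldehyde, and stained with propidium iodide (nuclei) and anti-DNMT3a or anti-DNMT3b antibody. The compound was excited at 725 nm by multiphoton laser and imaged through a 500-550 nm filter by confocal microscopy.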

T47D = assay: Growth inhibition of human T47D cells assessed as cell growth at 1 uM relative to untreated control; type: functional; conditions: read-out: Activity
HCT-15 = assay: Growth inhibition of human HCT15 cells assessed as cell growth at 1 uM relative to untreated control; type: functional; conditions: read-out: Activity; procedure, shortened: as §1
[16] = Growth inhibition of human Hs 578T cells; type: functional
A549 [17] = assay: Growth inhibition of human A549 cells assessed as cell growth at 1 nM relative to untreated control; type: functional; conditions: read-out: Activity
NCI-H322M [18] = assay: Growth inhibition of human NCI-H322M cells assessed as cell growth at 10 uM relative to untreated control; type: functional; conditions: read-out: Activity
Malme-3M = assay: Growth inhibition of human MALME-3M cells assessed as cell growth at 10 nM relative to untreated control; type: functional; conditions: read-out: Activity
NCI-H322M [19] = assay: Growth inhibition of human NCI-H322M cells assessed as cell growth at 100 nM relative to untreated control; type: functional; conditions: read-out: Activity
HCT-116 = assay: Growth inhibition of human HCT116 cells; type: functional; procedure, shortened: as §1
A498 = assay: Growth inhibition of human A498 cells assessed as cell growth at 10 uM relative to untreated control; type: functional; conditions: read-out: Activity
SF-295 [20] = assay: Growth inhibition of human SF295 cells assessed as cell growth at 100 nM relative to untreated control; type: functional; conditions: read-out: Activity
[21] = read-out: LC50 (the source's name)

SMILES: COc1ccc2c(c1)[nH]c1c(C)c(OS(=O)(=O)c3cccc4c(N(C)C)cccc34)ccc12
- GI50 (NCI-H522 [1]): 9.97 µM
- TGI (NCI-H522 [1]): > 100 µM
- CC50 (NCI-H522 [1]; [21]): > 100 µM
- growth at 0.001 µM (NCI-H460): 102%
- growth at 1 µM (UO-31 [2]): 54%
- growth at 0.001 µM (NCI-H522 [3]): 109%
- GI50 (SK-MEL-28): 50.3 µM
- TGI (SK-MEL-28): > 100 µM
- CC50 (SK-MEL-28; [21]): > 100 µM
- growth at 0.1 µM (OVCAR-4): 87%
- GI50 (UO-31 [4]): 13.6 µM
- TGI (UO-31 [4]): > 100 µM
- CC50 (UO-31 [4]; [21]): > 100 µM
- growth at 0.01 µM (NCI-H322M [5]): 94%
- growth at 0.01 µM (OVCAR-5): 106%
- growth at 10 µM (U-251 [6]): 14%
- growth at 10 µM (ACHN): 21%
- growth at 1 µM (SR): 13%
- GI50 (MCF7): 2.71 µM
- TGI (MCF7): > 100 µM
- CC50 (MCF7; [21]): > 100 µM
- growth at 0.01 µM (BT-549 [7]): 90%
- growth at 0.01 µM (SF-295 [8]): 93%
- GI50 (HT-29): 3.71 µM
- TGI (HT-29): > 100 µM
- CC50 (HT-29; [21]): > 100 µM
- growth at 1 µM [9]: 20%
- GI50 (SNB-75 [10]): 4.48 µM
- TGI (SNB-75 [10]): 47.1 µM
- CC50 (SNB-75 [10]; [21]): > 100 µM
- growth at 10 µM (A549 [11]): 12%
- growth at 0.001 µM (PC-3): 101%
- GI50 (BT-549 [12]): 5.08 µM
- TGI (BT-549 [12]): > 100 µM
- CC50 (BT-549 [12]; [21]): > 100 µM
- growth at 1 µM (CAKI-1): 69%
- growth at 0.1 µM (786-0): 105%
- growth at 1 µM (OVCAR-3): -35%
- GI50 (U-251 [13]): 4.28 µM
- TGI (U-251 [13]): > 100 µM
- CC50 (U-251 [13]; [21]): > 100 µM
- growth at 0.001 µM (SK-MEL-5): 100%
- growth at 0.1 µM (IGROV-1): 98%
- growth at 0.01 µM (DU-145): 107%
- GI50 (M14): 50.2 µM
- TGI (M14): > 100 µM
- CC50 (M14; [21]): > 100 µM
- growth at 10 µM (SNB-75 [14]): -12%
- growth at 10 µM (SN12C): 30%
- growth at 0.1 µM (HCC 2998): 78%
- growth at 1 µM (NCI-H226): 51%
- GI50 (SW-620): 4.32 µM
- TGI (SW-620): > 100 µM
- CC50 (SW-620; [21]): > 100 µM
- Activity [15]: inactive
- growth at 1 µM (T47D): 15%
- growth at 1 µM (HCT-15): 25%
- GI50 [16]: 36.3 µM
- TGI [16]: 93.7 µM
- CC50 [16, 21]: > 100 µM
- growth at 0.001 µM (A549 [17]): 101%
- growth at 10 µM (NCI-H322M [18]): 34%
- growth at 0.01 µM (Malme-3M): 89%
- growth at 0.1 µM (NCI-H322M [19]): 94%
- GI50 (HCT-116): 4.38 µM
- TGI (HCT-116): > 100 µM
- CC50 (HCT-116; [21]): > 100 µM
- growth at 10 µM (A498): -4%
- growth at 0.1 µM (SF-295 [20]): 69%
